Where “and” joins values, the source holds several entries; their conditions need not be identical. Equal values may be shown once.
What was measured:
Format in all cases: toxicity, cell-based
[1] = tested on: HEK-293T; test: Multiplex assay against HEK293T; conditions: human
In short: (§1)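 Per cents of healthy-nucleus cells form the tubulin, mitochondrial-mass and membrane-permeability phenotype values. Live cells were stained at seeding with Hoechst33342, BioTracker Green Microtubule Cytoskeleton Dye, MitoTracker Red and Annexin V Alexa Fluor 680. After compound addition they were imaged on a CQ1 microscope at 37°C and 5% CO2, and CellPathfinder machine-learning gating split them into Hoechst high-intensity objects or normal cells, normal cells into healthy, pyknosed or fragmented nuclei, and pyknosed cells into mitotic or apoptotic.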

[2] = tested on: U2OS; test: Multiplex assay against U2OS; conditions: human; in short: as §1
[3] = tested on: Fibroblast; test: Multiplex assay against human fibroblast; in short: as §1
[4] = 12 h, 1 µM, compound concentration 1 uM
[5] = 12 h, 10 µM, compound concentration 10 uM
[6] = 24 h, 1 µM, compound concentration 1 uM
[7] = 24 h, 10 µM, compound concentration 10 uM
[8] = 48 h, 1 µM, compound concentration 1 uM
[9] = 48 h, 10 µM, compound concentration 10 uM

COC(=O)C1=C(C)NC(C)=C(C(=O)OC(C)C)C1c1cccc2nonc12 (stereo unspecified) [ISRADIPINE]
Population Apoptotic (%) [1, 4]: 14.42% and 4.72%
Population Fragmented Nuclei (%) [1, 4]: 2.79% and 5.84%
Population Hoechst High Intensity Objects (%) [1, 4]: 0%
Population Membrane Permeable-Phenotype (%) [1, 4]: 0%
Population Mitochondria Different-Phenotype (%) [1, 4]: 37.14% and 47.83%
Population Mitotic Cells (%) [1, 4]: 85.58% and 95.28%
Population Normal (%) [1, 4]: 100%
Population Pyknosed Nuclei (%) [1, 4]: 32.2% and 77.37%
Total Cell Count [1, 4]: 323 and 137
Population Apoptotic (%) [1, 5]: 3.97% and 9.29%
Population Fragmented Nuclei (%) [1, 5]: 0.97% and 1.28%
Population Hoechst High Intensity Objects (%) [1, 5]: 0.32% and 0%
Population Membrane Permeable-Phenotype (%) [1, 5]: 0.65% and 0%
Population Mitochondria Different-Phenotype (%) [1, 5]: 39.61% and 35.71%
Population Mitotic Cells (%) [1, 5]: 96.03% and 90.71%
Population Normal (%) [1, 5]: 99.68% and 100%
Population Pyknosed Nuclei (%) [1, 5]: 49.03% and 89.74%
Total Cell Count [1, 5]: 309 and 156
Population Apoptotic (%) [1, 6]: 10.81% and 2.08%
Population Fragmented Nuclei (%) [1, 6]: 3.28% and 3.47%
Population Healthy Nuclei (%) [1, 6]: 76.5% and 41.04%
Population Hoechst High Intensity Objects (%) [1, 6]: 0% and 1.14%
Population Membrane Permeable-Phenotype (%) [1, 6]: 2.62% and 1.41%
Population Mitochondria Different-Phenotype (%) [1, 6]: 16.9% and 15.49%
Population Mitotic Cells (%) [1, 6]: 89.19% and 97.92%
Population Normal (%) [1, 6]: 100% and 98.86%
Population Pyknosed Nuclei (%) [1, 6]: 20.22% and 55.49%
Population Tubulin-Different-Phenotype (%) [1, 6]: 7.62% and 1.41%
Population Apoptotic (%) [1, 7]: 14.52% and 14.29%
Population Fragmented Nuclei (%) [1, 7]: 1% and 1.72%
Population Hoechst High Intensity Objects (%) [1, 7]: 0.5% and 0%
Population Membrane Permeable-Phenotype (%) [1, 7]: 1.48% and 0%
Population Mitochondria Different-Phenotype (%) [1, 7]: 27.68% and 22.58%
Population Mitotic Cells (%) [1, 7]: 85.48% and 85.71%
Population Normal (%) [1, 7]: 99.5% and 100%
Population Pyknosed Nuclei (%) [1, 7]: 31.08% and 80.46%
Population Tubulin-Different-Phenotype (%) [1, 7]: 40.59% and 25.81%
Total Cell Count [1, 7]: 401 and 174
Population Apoptotic (%) [1, 8]: 8.94% and 17.46%
Population Fragmented Nuclei (%) [1, 8]: 4.71% and 1.73%
Population Healthy Nuclei (%) [1, 8]: 86.76% and 76.47%
Population Hoechst High Intensity Objects (%) [1, 8]: 0% and 1.03%
Population Membrane Permeable-Phenotype (%) [1, 8]: 5.91% and 5.88%
Population Mitochondria Different-Phenotype (%) [1, 8]: 13.5% and 15.84%
Population Mitotic Cells (%) [1, 8]: 91.06% and 82.54%
Population Normal (%) [1, 8]: 100% and 98.97%
Population Pyknosed Nuclei (%) [1, 8]: 8.52% and 21.8%
Population Apoptotic (%) [1, 9]: 9.09% and 15.38%
Population Fragmented Nuclei (%) [1, 9]: 2.12% and 2.49%
Population Healthy Nuclei (%) [1, 9]: 83.92% and 48.96%
Population Hoechst High Intensity Objects (%) [1, 9]: 0.14% and 0%
Population Membrane Permeable-Phenotype (%) [1, 9]: 6.22% and 3.39%
Population Mitochondria Different-Phenotype (%) [1, 9]: 41.85% and 34.75%
Population Mitotic Cells (%) [1, 9]: 90.91% and 84.62%
Population Normal (%) [1, 9]: 99.86% and 100%
Total Cell Count [1, 9]: 710 and 241
Population Apoptotic (%) [2, 4]: 29.03% and 12.5%
Population Fragmented Nuclei (%) [2, 4]: 2.02% and 3.01%
Population Healthy Nuclei (%) [2, 4]: 89.02% and 84.96%
Population Hoechst High Intensity Objects (%) [2, 4]: 0%
Population Membrane Permeable-Phenotype (%) [2, 4]: 0.97% and 0.88%
Population Mitochondria Different-Phenotype (%) [2, 4]: 0% and 5.31%
Population Mitotic Cells (%) [2, 4]: 70.97% and 87.5%
Population Normal (%) [2, 4]: 100%
Population Pyknosed Nuclei (%) [2, 4]: 8.96% and 12.03%
Population Tubulin-Different-Phenotype (%) [2, 4]: 0.97% and 0.88%
Total Cell Count [2, 4]: 346 and 133
Population Apoptotic (%) [2, 5]: 38.64% and 25.81%
Population Healthy Nuclei (%) [2, 5]: 87.43% and 71.74%
Population Hoechst High Intensity Objects (%) [2, 5]: 0% and 13.21%
Population Membrane Permeable-Phenotype (%) [2, 5]: 2.14% and 3.64%
Population Mitochondria Different-Phenotype (%) [2, 5]: 0% and 13.33%
Population Mitotic Cells (%) [2, 5]: 61.36% and 74.19%
Population Normal (%) [2, 5]: 100% and 86.79%
Population Pyknosed Nuclei (%) [2, 5]: 11.76% and 13.48%
Population Tubulin-Different-Phenotype (%) [2, 5]: 3.67% and 1.21%
Total Cell Count [2, 5]: 374 and 265
Population Apoptotic (%) [2, 6]: 48.48% and 31.25%
Population Fragmented Nuclei (%) [2, 6]: 1.75% and 1.23%
Population Healthy Nuclei (%) [2, 6]: 91.03% and 88.89%
Population Hoechst High Intensity Objects (%) [2, 6]: 0%
Population Membrane Permeable-Phenotype (%) [2, 6]: 0.24% and 2.78%
Population Mitochondria Different-Phenotype (%) [2, 6]: 0.24% and 4.86%
Population Mitotic Cells (%) [2, 6]: 51.52% and 68.75%
Population Normal (%) [2, 6]: 100%
Population Pyknosed Nuclei (%) [2, 6]: 7.22% and 9.88%
Population Tubulin-Different-Phenotype (%) [2, 6]: 0.72% and 0%
Total Cell Count [2, 6]: 457 and 162
Population Apoptotic (%) [2, 7]: 37.5% and 20.93%
Population Healthy Nuclei (%) [2, 7]: 84.47% and 69.69%
Population Hoechst High Intensity Objects (%) [2, 7]: 0% and 13.61%
Population Membrane Permeable-Phenotype (%) [2, 7]: 0.69% and 3.95%
Population Mitotic Cells (%) [2, 7]: 62.5% and 79.07%
Population Normal (%) [2, 7]: 100% and 86.39%
Population Pyknosed Nuclei (%) [2, 7]: 12.43% and 16.93%
Population Tubulin-Different-Phenotype (%) [2, 7]: 3.22% and 0%
Total Cell Count [2, 7]: 515 and 294
Population Apoptotic (%) [2, 8]: 41.54% and 54.55%
Population Fragmented Nuclei (%) [2, 8]: 2.53% and 3.11%
Population Healthy Nuclei (%) [2, 8]: 89.63% and 84.05%
Population Hoechst High Intensity Objects (%) [2, 8]: 0%
Population Membrane Permeable-Phenotype (%) [2, 8]: 1.35% and 1.39%
Population Mitochondria Different-Phenotype (%) [2, 8]: 0.27% and 4.17%
Population Mitotic Cells (%) [2, 8]: 58.46% and 45.45%
Population Normal (%) [2, 8]: 100%
Population Pyknosed Nuclei (%) [2, 8]: 7.84% and 12.84%
Population Tubulin-Different-Phenotype (%) [2, 8]: 1.35% and 0%
Population Apoptotic (%) [2, 9]: 50.83% and 53.45%
Population Fragmented Nuclei (%) [2, 9]: 3.44% and 6.67%
Population Healthy Nuclei (%) [2, 9]: 82.35% and 75.76%
Population Hoechst High Intensity Objects (%) [2, 9]: 0% and 9.34%
Population Membrane Permeable-Phenotype (%) [2, 9]: 1.58% and 4.4%
Population Mitochondria Different-Phenotype (%) [2, 9]: 0.14% and 6.4%
Population Mitotic Cells (%) [2, 9]: 49.17% and 46.55%
Population Normal (%) [2, 9]: 100% and 90.66%
Population Pyknosed Nuclei (%) [2, 9]: 14.22% and 17.58%
Population Tubulin-Different-Phenotype (%) [2, 9]: 2.73% and 2.8%
Total Cell Count [2, 9]: 844 and 364
Population Apoptotic (%) [3, 4]: 16.67% and 18.92%
Population Fragmented Nuclei (%) [3, 4]: 8.07% and 3.38%
Population Healthy Nuclei (%) [3, 4]: 65.84% and 81.01%
Population Hoechst High Intensity Objects (%) [3, 4]: 0%
Population Membrane Permeable-Phenotype (%) [3, 4]: 3.77% and 3.12%
Population Mitochondria Different-Phenotype (%) [3, 4]: 7.55% and 11.98%
Population Mitotic Cells (%) [3, 4]: 83.33% and 81.08%
Population Normal (%) [3, 4]: 100%
Population Pyknosed Nuclei (%) [3, 4]: 26.09% and 15.61%
Population Tubulin-Different-Phenotype (%) [3, 4]: 15.09% and 16.15%
Total Cell Count [3, 4]: 161 and 237
Population Fragmented Nuclei (%) [3, 5]: 12.61% and 3.08%
Population Healthy Nuclei (%) [3, 5]: 63.04% and 75.33%
Population Hoechst High Intensity Objects (%) [3, 5]: 0%
Population Membrane Permeable-Phenotype (%) [3, 5]: 5.52% and 7.02%
Population Mitochondria Different-Phenotype (%) [3, 5]: 17.24% and 19.3%
Population Mitotic Cells (%) [3, 5]: 94.64% and 77.55%
Population Normal (%) [3, 5]: 100%
Population Pyknosed Nuclei (%) [3, 5]: 24.35% and 21.59%
Population Tubulin-Different-Phenotype (%) [3, 5]: 40% and 48.54%
Total Cell Count [3, 5]: 230 and 227
Population Apoptotic (%) [3, 6]: 18.52% and 21.74%
Population Fragmented Nuclei (%) [3, 6]: 12.43% and 8.5%
Population Healthy Nuclei (%) [3, 6]: 72.97% and 82.19%
Population Hoechst High Intensity Objects (%) [3, 6]: 0%
Population Membrane Permeable-Phenotype (%) [3, 6]: 5.93% and 2.46%
Population Mitochondria Different-Phenotype (%) [3, 6]: 1.48% and 4.93%
Population Mitotic Cells (%) [3, 6]: 81.48% and 78.26%
Population Normal (%) [3, 6]: 100%
Population Pyknosed Nuclei (%) [3, 6]: 14.59% and 9.31%
Population Tubulin-Different-Phenotype (%) [3, 6]: 12.59% and 16.26%
Total Cell Count [3, 6]: 185 and 247
Population Fragmented Nuclei (%) [3, 7]: 9.72% and 2.69%
Population Healthy Nuclei (%) [3, 7]: 68.83% and 76.23%
Population Hoechst High Intensity Objects (%) [3, 7]: 0%
Population Membrane Permeable-Phenotype (%) [3, 7]: 4.12%
Population Mitochondria Different-Phenotype (%) [3, 7]: 8.82% and 15.88%
Population Mitotic Cells (%) [3, 7]: 98.11% and 80.85%
Population Normal (%) [3, 7]: 100%
Population Pyknosed Nuclei (%) [3, 7]: 21.46% and 21.08%
Population Tubulin-Different-Phenotype (%) [3, 7]: 39.41% and 47.06%
Total Cell Count [3, 7]: 247 and 223
Population Apoptotic (%) [3, 8]: 30% and 23.53%
Population Fragmented Nuclei (%) [3, 8]: 7.14% and 6.07%
Population Healthy Nuclei (%) [3, 8]: 81.87% and 87.04%
Population Hoechst High Intensity Objects (%) [3, 8]: 0%
Population Membrane Permeable-Phenotype (%) [3, 8]: 2.01% and 1.4%
Population Mitotic Cells (%) [3, 8]: 70% and 76.47%
Population Normal (%) [3, 8]: 100%
Population Pyknosed Nuclei (%) [3, 8]: 10.99% and 6.88%
Population Tubulin-Different-Phenotype (%) [3, 8]: 10.07% and 17.21%
Total Cell Count [3, 8]: 182 and 247
Population Apoptotic (%) [3, 9]: 33.33% and 50%
Population Fragmented Nuclei (%) [3, 9]: 9.58% and 5.05%
Population Healthy Nuclei (%) [3, 9]: 85.42% and 89.45%
Population Hoechst High Intensity Objects (%) [3, 9]: 0%
Population Membrane Permeable-Phenotype (%) [3, 9]: 1.46% and 8.72%
Population Mitochondria Different-Phenotype (%) [3, 9]: 14.63% and 8.72%
Population Mitotic Cells (%) [3, 9]: 66.67% and 50%
Population Normal (%) [3, 9]: 100%
Population Pyknosed Nuclei (%) [3, 9]: 5% and 5.5%
Population Tubulin-Different-Phenotype (%) [3, 9]: 24.39% and 55.38%
Total Cell Count [3, 9]: 240 and 218

From ChEMBL document CHEMBL5724801, “EUbOPEN Chemogenomics Library - Multiplex” (2024)
